Results on 19 molecules are retold here after ChEMBL document CHEMBL1125489, “Antitumor agents. 134. New shiraiachrome-A- and calphostin-C-related perylene derivatives as cytotoxic and antiviral agents and inhibitors of protein kinase C” (1992).

Values after ≈ are worked out from the molar mass of the structure shown. Values joined by “and” are separate entries in the source; they are usually repeats but may differ in a detail not shown here. Equal values may be shown once. Active and inactive are the calls of the source. The rule behind the calls is not given here.

In assay [1] the target is T1, Protein kinase C (PKC) (Homo sapiens) (UniProt O94806+P41743+P17252+P05129+Q05655+P05771+Q05513+Q02156+P24723+Q15139+Q04759). Kind of assay: Inhibition of protein kinase C(PKC). The format is protein assay. Put shortly: (§1)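 Compound added in DMSO, with DMSO-only controls. Reaction started with PKC (1 μg/mL) and stopped with ice-cold TCA plus BSA. Precipitate collected on GF/C filters and counted by β scintillation.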

Assay [2] can be described thus: Cytotoxic concentration against RPMI-7951 tumor cells. In kind it is functional. As to conditions: Homo sapiens, read-out: ED50 (the source's name). The essentials: (§2)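 Tumor cells exposed 3 days to drug at 0.1, 1 and 10 μg/mL. ED50 is the concentration giving 50% reduction in cell number, estimated from the degree of inhibition at these three concentrations.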
Assay [3] in a line: Cytotoxic concentration against TE-671 tumor cells. In kind it is functional. As to conditions: Homo sapiens, read-out: ED50 (the source's name). The essentials:
as §2

The subject of the next assay is P388. Kind of assay: Cytotoxic concentration against P388 tumor cells. The format is functional. As to conditions: Mus musculus, read-out: ED50 (the source's name). Put shortly:
as §2

The subject of assay [4] is A549. Nature of the assay: Cytotoxic concentration against A-549 tumor cells; Inactive at 10 ug/mL. The format is functional, cell-based. As to conditions: Homo sapiens. The essentials:
as §2

Assay [5] deals with Vero. Kind of assay: Antiviral activity against HSV-1 in vero cells. The format is functional. As to conditions: Chlorocebus sabaeus, read-out: ED50. Put shortly:
(§3)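 Confluent Vero cells infected at 3 PFU/cell with HSV-1 (Kos) or HSV-2 (333) in RPMI-1640 with 2% FCS. Drugs added during inoculation as two-fold serial dilutions (final 100, 50, 25, 12.5 μg/mL). Cytopathic effect scored by microscopy after 24 h.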

For assay [6], the system named is Vero. Nature of the assay: Antiviral activity against HSV-2 in vero cells. The format is functional. As to conditions: Chlorocebus sabaeus, read-out: ED50. Put shortly: as §3
Assay [7] deals with Protein kinase C, PKC; classical/novel (Homo sapiens) (UniProt O94806+P17252+P05129+Q05655+P05771+Q02156+P24723+Q15139+Q04759). Kind of assay: Inhibition of protein kinase C(PKC), inhibition of phorbol binding by 80-100% at 38 uM. In kind it is protein assay.
In a further assay the test system is HCT-8. Nature of the assay: Cytotoxic concentration against HCT-8 tumor cells. The format is functional. As to conditions: Homo sapiens, read-out: ED50 (the source's name). The essentials:
as §2

Assay [8] deals with A549. Kind of assay: Cytotoxic concentration against A-549 tumor cells. In kind it is functional. As to conditions: Homo sapiens, read-out: ED50 (the source's name). Put shortly: as §2
In assay [9] the target is T1, Protein kinase C (PKC) (Homo sapiens). Nature of the assay: Inhibition of protein kinase C(PKC), maximal conc 40 uM. In kind it is protein assay. The essentials:
as §1

The next assay has as its system KB 3-1. Nature of the assay: Cytotoxic concentration against KB tumor cells. The format is functional. As to conditions: Homo sapiens, KB 3-1, read-out: ED50. The essentials: as §2

For the molecule `N=c1cc2c3cc(N)c(O)c4c(O)ccc(c5ccc(O)c(c1=O)c52)c43`, the PKC in assay [1] was 95 µM.
For the molecule `O=c1ccc2c3ccc(=O)c4cccc(c5cccc1c52)c43`, the figures for the EC50 (in assay [2]; in assay [3]; in the assay on P388) were 8.9 µg/mL (≈ 31.5 µM), 5210 µg/mL (≈ 18500 µM) and 4350 µg/mL (≈ 15400 µM), respectively. Besides, in the assay with A549 [4], the ED50 entry was “inactive”. The PKC in [1] was greater than 218 µM.
Regarding `O=c1cc(S(=O)(=O)[O-])c2c3c(S(=O)(=O)[O-])cc(O)c4c(=O)cc(S(=O)(=O)[O-])c(c5c(S(=O)(=O)[O-])cc(O)c1c52)c43.[Na+].[Na+].[Na+].[Na+]`, the EC50 was determined as 2 µg/mL with Vero [5] and 10 µg/mL in the assay with Vero [6]. Besides, the PKC in [1] was 200 µM and > 218 µM.
Consider `COc1c2c3c4c(c(OC)c(=O)c5c(O)cc(OC)c(c6c(OC)cc(O)c(c1=O)c63)c54)[C@@H](C(C)=O)[C@@](C)(O)C2` (stereo in doubt; 1), for which the PKC in [7] was determined as 44 µM.
With `CC(=O)Oc1cc2c3cc(OC(C)=O)c(OC(C)=O)c4cccc(c5cccc(c1OC(C)=O)c52)c43`, the EC50 stood at 50 µg/mL (≈ 103 µM) in assay [2]; 610 µg/mL (≈ 1260 µM) in assay [3]; 640 µg/mL (≈ 1320 µM) in the assay with P388; 4160 µg/mL (≈ 8590 µM) in the assay with HCT-8; 5410 µg/mL (≈ 11200 µM) in the assay with A549 [8]. The PKC in assay [1] was greater than 218 µM.
On to `O=c1ccc2c3ccc(O)c4c(=O)ccc(c5ccc(O)c1c52)c43`, for which the PKC in [1] is greater than 218 µM.
Regarding `COc1cc(C(=O)Oc2cc3c4cc(OC(=O)c5cc(OC)c(O)c(OC)c5)c(=O)c5cccc(c6cccc(c2=O)c63)c54)cc(OC)c1O`, in assay [9], the PKC is greater than 40 µM.
Consider `N=c1cc2c3cc(N)c(O)c4cccc(c5cccc(c1=O)c52)c43`, for which the PKC in assay [1] is greater than 218 µM.
Still for that read-out and setting: under `O=c1cc(O)c2c3c(O)cc(O)c4c(=O)cc(O)c(c5c(O)cc(O)c1c52)c43` stands greater than 218 µM.
For `CC(=O)Oc1cc(O)c2c(=O)cc(OC(C)=O)c3c4c(OC(C)=O)cc(=O)c5c(O)cc(OC(C)=O)c(c1c23)c54`, the PKC in [1] was greater than 218 µM.
`COc1cc(C(=O)Oc2cc3c4cc(OC(=O)c5cc(OC)c(OC)c(OC)c5)c(=O)c5cccc(c6cccc(c2=O)c63)c54)cc(OC)c1OC` gave a PKC in [9] greater than 40 µM.
`CCCCCCCCCCCCCCCCCC(=O)Oc1cc2c3cc(OC(=O)CCCCCCCCCCCCCCCCC)c(=O)c4cccc(c5cccc(c1=O)c52)c43` came in with a PKC in [9] greater than 40 µM. The EC50 with KB 3-1 worked out at 5.57 µg/mL (≈ 6.57 µM).
For the molecule `CC(=O)Oc1ccc2c3ccc(OC(C)=O)c4c(=O)cc(OC(C)=O)c(c5c(OC(C)=O)cc(=O)c1c25)c43`, in [1], the PKC is greater than 218 µM.
Take `CC(=O)/N=c1\ccc2c3ccc(NC(C)=O)c4c(=O)c(OC(C)=O)cc(c5cc(OC(C)=O)c(O)c1c25)c43`: the PKC in [1] is 89 µM.
Consider `CC(=O)Oc1cc2c3cc(OC(C)=O)c(=O)c4cccc(c5cccc(c1=O)c52)c43`, for which the EC50 stood at 50 µg/mL (≈ 126 µM) in assay [2]; 680 µg/mL (≈ 1710 µM) in [3]; 360 µg/mL (≈ 904 µM) in the assay on P388; 560 µg/mL (≈ 1410 µM) in the assay with HCT-8; 3840 µg/mL (≈ 9640 µM) with A549 [8]; 0.54 µg/mL (≈ 1.36 µM) in the assay with KB 3-1. This molecule also gave a PKC in [1] of 82 µM.
Turning to `COc1c2c3c4c(c(OC)c(=O)c5c(O)cc(OC)c(c6c(OC)cc(O)c(c1=O)c63)c54)[C@@H](C(C)=O)[C@@](C)(O)C2` (stereo in doubt; 2) [HYPOCRELLIN A], the EC50 in the assay with Vero [5] came to 5 µg/mL (≈ 9.15 µM); in the assay with P388 it was 390 µg/mL (≈ 714 µM); in the assay with Vero [6], 5 µg/mL (≈ 9.15 µM).
As to `COc1cc(O)c2c(=O)cc(OC)c3c4c(OC)cc(=O)c5c(O)cc(OC)c(c1c23)c54`, the EC50 in the assay on Vero [5] came to 3 µg/mL (≈ 6.91 µM); in the assay on Vero [6] it was 15 µg/mL (≈ 34.5 µM). Also, in assay [1], the PKC is greater than 218 µM.
Regarding `O=C(/C=C/c1ccccc1)Oc1cc2c3cc(OC(=O)/C=C/c4ccccc4)c(=O)c4cccc(c5cccc(c1=O)c52)c43`, the EC50 (in assay [2]; in the assay with KB 3-1) was 5.5 µg/mL (≈ 9.57 µM) each time. Besides, the PKC in [9] was greater than 40 µM.
On to `O=c1cc2c3cc(O)c(O)c4cccc(c5cccc(c1=O)c52)c43`, for which the PKC in [7] came out at 14 µM.
